# A number with no mark means an inactive call.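 The calls were made as follows: active = viability at or below 30% in both replicate assays; inconclusive = viability at or below 30% in just one of the two assays; inactive = the rest.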
# Assay: HUVEC growth inhibition – cell-based, human, primary screen (AID 575);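 also: 100% = median of untreated cell wells with 0.1% DMSO on each plate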
# Conditions: HUVEC proliferation, CellTiter-Glo luminescence, 72 h; at 10 µM; hits give low values
# Outline: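 System – primary HUVEC, no more than 12 passages · Medium – Low-serum (2% FBS) EBM, supplemented · Times – 72 h exposure, 37 °C, 5% CO2, 30 min RT equilibration · Measured by – luminescent ATP assay · Read-out – % viability relative to median vehicle-well signal on each plate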
row,SMILES,viability
1,CCn1c(=O)cc(SCC(=O)Nc2cccnc2)c2ccccc21,56.5%
2,c1ccc2c(c1)CNc1ccccc1C2,73.5%
3,O=C(Nc1cccc(C(F)(F)F)c1)c1ccco1,95.9%
4,CCC(c1nnc(SCC(=O)NCC2CCCO2)n1Cc1ccccc1)N(C)C (configuration not stated),96.8%
5,COC(=O)c1cc(Br)c(=O)n(-c2ccc(OC)cc2)c1,100%
6,COc1cccc(OCc2nc3ccccc3[nH]2)c1,101%
7,O=c1c2c(-c3ccccc3)csc2nc2n1CCC2,77.2%
8,COc1cccc(C(=O)CN2CCC(NC(=O)NC3CCCCC3)CC2)c1,102%
9,COc1ccc(OC)c(C(=O)COC(=O)c2cc(C)oc2C)c1,62.9%
10,O=C(Nc1ccccc1C(=O)N1CCN(c2ccccc2)CC1)c1ccco1,95.6%
11,Cc1ccc(C(c2nnnn2CCC(C)C)N2CCN(C)CC2)cc1 (configuration not stated),97.9%
12,COC(=O)C(C)Oc1ccc2c3c(c(=O)oc2c1)CCCCC3 (configuration not stated),93.7%
13,COc1ccccc1N1CCN(C(=O)c2ccc(S(=O)(=O)N3CCCCCC3)cc2)CC1,89.4%
14,COc1ccc(CCNC(=O)CC2COc3ccccc3O2)cc1OC (configuration not stated),100%
15,Cc1cccc(-c2noc(CCC(=O)Nc3ccccc3)n2)c1,79.4%
16,C=CCn1c(=O)/c(=C/c2ccc(O)cc2)s/c1=C(/C#N)c1nnc2n1CCCCC2,83.4%
17,O=C(NCCCNC1CCCCC1)c1ccc(/C=N/O)nc1,92.4%

# From PubChem BioAssay
